# Screening results (PubChem BioAssay)
# HCV core dimer: inhibitors of HCV core protein dimerization, primary screen, biochemical, TR-FRET, high-throughput; TR-FRET GST/Flag-core106 dimerization, 1536-well; inhibition, % at 5 µM; 300,000 tested, 0.33% active; AID 1899, 2009;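 active = inhibition above the mean of all tested compounds plus 3 SD, set per screening campaign, cut at about 45% in these data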
#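 Assay system: tagged HCV core106 pair (GST and Flag); medium: KF-containing HEPES buffer, pH 7.45, DTT, CHAPS, BSA; also added: Eu donor and XL665 acceptor anti-tag antibodies; dosing: 5 µM single dose; timing: compound-protein-antibody incubation 4 h at 22.5 °C; signal: TR-FRET 671 and 617 nm emission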
# Vif inh: HIV Vif self-association inhibitors, primary screen, imaging, HEK293T, single point | HEK293T cells, Vif self-association by quenched fluorescence, 24 h | AID 602346, 2012 | inhibition, % at 7.49 µM | 340,000 tested, 0.35% active; in the data active = inhibition above about 50%, passing the limit was not always enough
# DAGLB inhibitor: DAGLB lipase inhibitors, primary screen, biochemical, fluorescence, HTS; HEK293T DAGLB membrane lysate, EnzChek fluorogenic substrate; inhibition, % at 5.17 µM; 340,000 tested, 0.059% active; AID 504411, 2011; in the data active = inhibition above about 34%;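 also: 0% = enzyme with vehicle and 100% = wells lacking enzyme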
# NR2E3 ag-1: NR2E3 agonists in two-hybrid cells, primary screen, cell-based, luminescence, CHO-S, Gal4-NCOR/VP16-NR2E3; Photoreceptor-specific nuclear receptor (Homo sapiens), Q9Y5X4; luciferase; inhibition of corepressor binding, % at 3.98 µM; 360,000 tested, 0.35% active; AID 602229, 2012;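 active = inhibition above the mean of all tested compounds plus 3 SD, cut at about 70% in these data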;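 also: 0% = DMSO with NR2E3 transfected cells and 100% = cells lacking NR2E3 construct; higher means lower luciferase signal from less NR2E3 corepressor binding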
# Target sequence (Q9Y5X4 whole entry, looked up, the tested form may be a part): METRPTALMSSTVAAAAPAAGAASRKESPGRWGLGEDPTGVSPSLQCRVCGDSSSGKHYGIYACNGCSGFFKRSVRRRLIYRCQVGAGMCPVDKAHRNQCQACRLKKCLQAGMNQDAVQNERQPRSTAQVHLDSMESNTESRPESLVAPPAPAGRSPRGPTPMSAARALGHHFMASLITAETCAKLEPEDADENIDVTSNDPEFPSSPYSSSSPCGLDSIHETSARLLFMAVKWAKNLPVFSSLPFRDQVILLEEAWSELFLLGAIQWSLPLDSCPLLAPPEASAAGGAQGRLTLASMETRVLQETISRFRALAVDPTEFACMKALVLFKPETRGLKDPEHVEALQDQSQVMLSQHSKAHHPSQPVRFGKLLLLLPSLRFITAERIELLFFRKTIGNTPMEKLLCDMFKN
# MT1-MMP act inh: blockers of MT1-MMP proenzyme processing, primary screen, HT1080 RFP-PRO-GFP cells, GFP/RFP fluorescence; GFP/RFP ratio fluorescence, overnight; percent of plate control window, DMSO zero; GFP/RFP ratio change, % at 20 µM; AID 651647, 2012; 360,000 tested, 0.061% active;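 active = GFP/RFP ratio change of at least 30% with cell ATP level not reduced by more than half and red fluorescence within 50% of control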
#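 Assay system: HT1080 RFP-PRO-GFP cells | Dosing: 20 µM single dose, 1% DMSO | Incubation: Cells overnight before dosing, compound overnight, 37 °C, 5% CO2 | Evaluation: GFP/RFP fluorescence ratio | Control set: DMSO-only wells and HT1080 RFP-L50D-GFP cell wells as references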
# NR2E3 ag-2: inhibitors of NR2E3-RetCOR corepressor binding, primary screen, NR2E3 agonist project, biochemical, TR-FRET, GST-NR2E3, biotin-RetCOR. Photoreceptor-specific nuclear receptor (Homo sapiens), Q9Y5X4. 1536-well. inhibition of corepressor binding, % at 4.78 µM. 320,000 tested, 0.12% active. AID 2300, 2010;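 active = percent inhibition above the cutoff of mean plus 3 SD of all tested compounds, set per screening campaign, cut at about 20% in these data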;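 also: 0% = DMSO wells and 100% = biotin wells as full block of FRET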
#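 Material: NR2E3–RetCOR corepressor complex / Amount: 1.35 nM GST-NR2E3 / Medium: Tris pH 7.5 / Compound: single nominal compound dose of 4.8 µM / Incubation: 5 h at 4 °C / Technique: TR-FRET, Eu(K)-anti-GST donor, streptavidin-D2 acceptor, ex 340, em 617/671 nm / Read-out basis: percent loss of FRET ratio relative to control wells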
# An asterisk follows results filed as active; u = inconclusive; x = not tested or not shown. Only some compounds are listed: those with a hit (about 1.1% of all), similar ones and a draw of the others.
SMILES,HCV core dimer,Vif inh,DAGLB inhibitor,NR2E3 ag-1,MT1-MMP act inh,NR2E3 ag-2
Cc1ccc(/C=C/C(=O)O)cc1S(=O)(=O)N1CCc2ccccc21,4,58*,-1,-9,-1,1
Cc1cccc(C)c1NC(=O)C(c1ccncc1)N1CCN(CCN(C)C)CC1 (stereo unspecified),x,x,x,x,1,x
O=C1N[C@@H](Cc2ccccc2)C(=O)N2[C@H]1C[C@]1([C@]34C[C@H]5C(=O)N[C@@H](Cc6ccccc6)C(=O)N5[C@H]3N(S(=O)(=O)c3ccccc3)c3ccccc34)c3ccccc3N(S(=O)(=O)c3ccccc3)[C@H]21,60*,6,10,-2,1,1
N#Cc1ccc(Nc2nc(NCc3ccccc3)nc3ccsc23)cc1,x,-7,x,-51,-6,x
CCN1C(=O)NC(c2ccccc2)C1=O (stereo unspecified),10,81*,3,-8,4,5
CCC1(C)Cc2c(C#N)c(SC)nc(N3CCOCC3)c2CO1 (stereo unspecified),9,53*,x,-12,1,6
COc1ccccc1CNC(=O)CCS(=O)(=O)c1ccc2c(c1)CCN2C(C)=O,-1,-1,-2,-5,5,-2
O=C(COc1ccc(S(=O)(=O)N2CCOCC2)cc1Cl)NCCN1CCOCC1,-4,-4,-1,-17,0,1
CCc1sc(C(=O)Nc2ccc(N3CCOCC3)cc2)cc1C,x,-3,-1,-26,3,x
O=C(O)C1CCN(c2nc(-c3ccccc3)nc3c2oc2ccccc23)CC1,13,-16,2,-31,1,0
COc1cc(NC(=O)COc2ccccc2Cl)ccc1NC(=O)c1cccs1,3,0,-4,-3,x,-1
COc1cccc(=O)c2c(C)n(-c3cc(C)cc(C)c3)c(C)c12,19,-4,5,-20,-37,-3
COc1ccc(/C=C/C(=O)NC(=S)NCCc2ccc(OC)c(OC)c2)cc1,1,70*,-2,-40,1,3
CN1/C(=C\C(=O)c2cccnc2)C(C)(C)c2ccccc21,6,0,0,-36,-2,1
COc1ccc(/C(N)=N/OC(=O)CN(C)S(=O)(=O)c2ccccc2)cc1,x,-1,x,-16,3,x
CCOC(=O)Nc1ccc2c(c1)ncn2C1CCCCC1,4,82*,3,-14,5,3
O=[N+]([O-])c1nccn1CC(O)CO (stereo unspecified),x,x,x,4,6,x
CC(C)C(=O)N1CCC1(C)C(=O)Nc1ccc2[nH]ccc2c1 (stereo unspecified),x,x,x,-34,3,x
Cc1ccc(S(=O)(=O)N2[C@H](CC(=O)Oc3ccccc3)OC[C@@H]2C(C)C)cc1,x,x,x,x,4,x
COC(=O)c1cc(C)ccc1OCc1ccc([N+](=O)[O-])cc1,0,82*,-3,1,4,1
Cc1cccn2c(=O)c3cc(C#N)c(=NC(=O)c4ccccc4)n(Cc4ccco4)c3nc12,46*,-1,3,-13,-4,-3
O=C(OCC(=O)N1CCN(C(=O)c2ccco2)CC1)c1cc(-c2ccco2)nc2ccccc12,68*,-4,2,0,-25,1
O=C(NCc1cccnc1)NC1(C(F)(F)F)Oc2ccc(Cl)cc2O1 (stereo unspecified),1,137*,3,2,5,2
CC(=O)NCCc1c[nH]c2ccc(O)cc12,-12,4,1,-13,7,-1
CN1C(=O)c2c(sc3c2CCCC3)NC1c1ccccc1O (stereo unspecified),55*,x,x,x,x,1
SMILES,HCV core dimer,Vif inh,DAGLB inhibitor,NR2E3 ag-1,MT1-MMP act inh,NR2E3 ag-2
O=C(NCCCn1ccnc1)C(=O)NCC(c1ccco1)N1CCN(c2ccccc2)CC1 (stereo unspecified),2,-1,-2,-8,-3,3
O=C(COC(=O)Cc1ccc(S(=O)(=O)N2CCCCC2)s1)Nc1ccc2c(c1)OCO2,63*,-4,0,-22,-7,0
CCOC(=O)c1c(-c2ccc(C)o2)csc1NC(=O)COC(=O)c1ccc(NC(N)=O)cc1,49*,14,3,-16,-9,-7
CCn1c(SCc2ccc(C(=O)Nc3nccs3)cc2)nnc1-c1ccc(N)cc1,8,54*,3,-3,-7,-2
CCCCn1c(NC(=O)c2ccccc2)c(C#N)c2nc3ccccc3nc21,x,52*,-16,-9,-165,x
NC(=O)c1c(NC(=O)C2COc3ccccc3O2)sc2c1CCN(Cc1ccccc1)C2 (stereo unspecified),3,110*,3,-12,-112,-15
CCOc1ccc(C(=O)c2cc([N+](=O)[O-])ccc2N2CCOCC2)cc1,-7,74*,1,39,12,3
O=C1C(Nc2ccccc2)=C(N2CCCCC2)C(=O)c2ccccc21,13,25,0,-40,-15,3
COc1ccc(-n2cccc2/C=C2\C(=N)N3N=C(c4ccco4)SC3=NC2=O)cc1,48*,-2,16,-28,-4,2
NC(=O)[C@H]1CC2(CC(c3cccc(NC(=O)CC(c4ccccc4)c4ccccc4)c3)=NO2)CN1C(=O)c1ccccc1C(=O)c1ccccc1 (stereo partly specified),46*,-4,2,2,9,4
N#Cc1c(NC(=O)COC(=O)C2CC3C=CC2C3)oc(-c2ccccc2)c1-c1ccccc1 (stereo unspecified),69*,x,-7,0,-2,7
Cc1cc(NC(=O)NC2(C(F)(F)F)Oc3ccc(Cl)cc3O2)no1 (stereo unspecified),-1,105*,-1,28,7,1
COc1ccc(CN(C)C(=O)CCN=C2NS(=O)(=O)c3ccccc32)c(OC)c1,x,16,-2,4,6,0
Cc1cnc(NC(=O)c2cc3c(C)nn(-c4ccccc4)c3s2)s1,7,53*,-2,3,-1,-1
COc1ccc(/C=c2\s/c(=C(/C#N)C(=O)NCc3ccco3)n(-c3ccccc3)c2=O)cc1,58*,u,5,-10,-1,0
N#Cc1ccccc1OCc1cccc(S(=O)(=O)N2CCOCC2)c1,x,-3,-5,10,-2,3
